Values after ≈ are worked out from the molar mass of the structure shown. Each block holds one compound with its values, some of them ahead of it. Active and inactive are the calls of the source. No cut-off for these calls is given here.
What was measured:
[1] = molecular target: Mitogen-activated protein kinase 1 (Homo sapiens, UniProt P28482); assay: Inhibition of human ERK2 preincubated for 15 mins followed by addition of IMAP peptide substrate and ATP measured after 60 mins by IMAP-FP assay
How it was run: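 Final: 0.5 nM hERK2, 900 nM unlabeled + 80 nM labeled peptide, 30 µM ATP; 60 min, quenched with IMAP beads in binding buffer with 24 mM NaCl, read by fluorescence polarization after 60 min.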

[2] = Inhibition of ERK in human A375SM cells harboring BRAF V600E mutant assessed as inhibition of RSK phosphorylation measured after 4 hrs by mesoscale electrochemiluminescent sandwich assay; type: cell-based; conditions: A375-SM
How it was run: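 A375SM (BRAF V600E melanoma) cells, 10,000 per well, treated 4 h; lysed 20 min at 4 °C in Tris/NaCl/EGTA/EDTA/Triton/NaF buffer with protease and phosphatase inhibitors. Lysate captured with biotin anti-RSK1 on streptavidin MSD plate, detected with SULFO-TAG anti-pRSK (pThr359/Ser363) overnight at 4 °C; electrochemiluminescence read. IC50 from 11-point titration.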

[3] = Inhibition of ERK (unknown origin) assessed as inhibition of RSK phosphorylation; design: species or system Homo sapiens
A375-SM [4] = assay: Antiproliferative activity against human A375SM cells harboring BRAF V600E mutant measured after 96 hrs by Cell Titer-Glo assay; type: functional, cell-based
How it was run: (§1)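 Cells in DMEM/10 mM HEPES/10% FBS added after compound, incubated 96 h at 37 °C, 5% CO2; equilibrated 15 min at room temperature, viability by CellTiter-Glo luminescence. IC50 from 10-point, 3-fold titration curves.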

[5] = Solubility in human FaSSIF at pH 6.5; type: physicochemical
How it was run: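 Solubility measured in human fasted-state simulated intestinal fluid at pH 6.5.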

[6] = molecular target: Mitogen-activated protein kinase 1 (Mus musculus, UniProt P63085); assay: Inhibition of mouse ERK2 preincubated for 15 mins followed by addition of IMAP peptide substrate and ATP measured after 60 mins by IMAP-FP assay
Mitogen-activated protein kinase 1 (Mus musculus, UniProt P63085), sequence (P63085 whole entry): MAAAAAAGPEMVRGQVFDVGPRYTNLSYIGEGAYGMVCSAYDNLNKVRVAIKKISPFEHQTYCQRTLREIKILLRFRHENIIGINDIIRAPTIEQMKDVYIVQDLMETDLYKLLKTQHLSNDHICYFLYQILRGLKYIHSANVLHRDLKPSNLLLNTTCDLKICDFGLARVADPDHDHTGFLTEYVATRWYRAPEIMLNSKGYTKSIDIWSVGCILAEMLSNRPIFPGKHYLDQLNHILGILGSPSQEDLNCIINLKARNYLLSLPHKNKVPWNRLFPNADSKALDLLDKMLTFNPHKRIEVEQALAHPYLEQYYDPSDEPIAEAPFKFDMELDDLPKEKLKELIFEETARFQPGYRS

Cytochrome P450 3A4 = Cytochrome P450 3A4 (Homo sapiens, UniProt P08684); assay: Inhibition of CYP3A4 (unknown origin); type: ADME
Cytochrome P450 3A4, sequence (P08684 whole entry): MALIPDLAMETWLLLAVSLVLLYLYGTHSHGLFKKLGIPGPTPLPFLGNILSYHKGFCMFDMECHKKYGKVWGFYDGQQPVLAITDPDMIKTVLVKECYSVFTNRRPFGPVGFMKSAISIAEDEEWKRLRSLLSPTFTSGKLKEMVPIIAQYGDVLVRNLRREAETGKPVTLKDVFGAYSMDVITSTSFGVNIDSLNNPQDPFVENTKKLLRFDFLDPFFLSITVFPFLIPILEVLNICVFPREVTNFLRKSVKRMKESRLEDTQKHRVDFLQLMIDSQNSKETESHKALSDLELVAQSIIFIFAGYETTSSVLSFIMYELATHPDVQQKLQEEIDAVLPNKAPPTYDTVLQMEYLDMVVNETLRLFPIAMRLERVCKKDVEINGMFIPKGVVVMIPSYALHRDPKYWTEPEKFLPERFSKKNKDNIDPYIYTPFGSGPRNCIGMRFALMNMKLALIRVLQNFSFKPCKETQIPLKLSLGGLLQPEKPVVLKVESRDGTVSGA

[7] = molecular target: Voltage-gated inwardly rectifying potassium channel KCNH2 (Homo sapiens, UniProt Q12809); assay: Inhibition of human ERG
Voltage-gated inwardly rectifying potassium channel KCNH2, sequence (Q12809 whole entry): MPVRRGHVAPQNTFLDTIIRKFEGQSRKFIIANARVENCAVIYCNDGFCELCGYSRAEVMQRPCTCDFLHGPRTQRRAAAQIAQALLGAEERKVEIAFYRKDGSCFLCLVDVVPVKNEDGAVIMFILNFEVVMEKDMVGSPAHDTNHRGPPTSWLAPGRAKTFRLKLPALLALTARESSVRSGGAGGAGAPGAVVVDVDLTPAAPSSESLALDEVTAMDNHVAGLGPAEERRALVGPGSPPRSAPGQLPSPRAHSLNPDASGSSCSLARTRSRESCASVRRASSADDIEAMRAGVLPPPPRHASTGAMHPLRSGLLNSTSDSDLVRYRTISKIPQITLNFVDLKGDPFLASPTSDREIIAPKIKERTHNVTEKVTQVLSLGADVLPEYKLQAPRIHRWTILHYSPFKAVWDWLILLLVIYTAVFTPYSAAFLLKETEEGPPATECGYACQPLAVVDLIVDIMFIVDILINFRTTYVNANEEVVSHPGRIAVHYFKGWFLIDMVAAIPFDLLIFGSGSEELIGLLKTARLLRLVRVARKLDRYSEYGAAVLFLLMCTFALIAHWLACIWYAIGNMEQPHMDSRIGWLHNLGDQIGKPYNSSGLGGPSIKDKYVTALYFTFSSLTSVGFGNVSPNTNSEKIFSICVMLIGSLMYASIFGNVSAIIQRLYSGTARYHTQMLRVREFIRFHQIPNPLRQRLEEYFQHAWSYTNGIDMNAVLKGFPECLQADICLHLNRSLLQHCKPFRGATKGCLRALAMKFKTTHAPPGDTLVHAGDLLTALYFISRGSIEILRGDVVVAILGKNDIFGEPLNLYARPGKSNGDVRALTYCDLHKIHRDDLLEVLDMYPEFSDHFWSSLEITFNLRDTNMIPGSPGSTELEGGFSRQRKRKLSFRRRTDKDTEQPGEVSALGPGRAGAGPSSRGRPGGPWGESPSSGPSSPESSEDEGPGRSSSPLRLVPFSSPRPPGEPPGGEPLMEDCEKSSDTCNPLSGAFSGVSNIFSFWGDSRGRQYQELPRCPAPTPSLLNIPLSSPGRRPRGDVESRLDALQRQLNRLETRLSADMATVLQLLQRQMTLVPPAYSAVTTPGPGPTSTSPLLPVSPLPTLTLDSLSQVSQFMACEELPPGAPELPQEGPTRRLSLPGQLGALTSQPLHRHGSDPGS

[8] = molecular target: Dual specificity mitogen-activated protein kinase kinase; MEK1/2 (Homo sapiens, UniProt P36507+Q02750); assay: Inhibition of MEK in human A375 cells assessed as inhibition of ERK phosphorylation; type: cell-based
CHL-1 = assay: Antiproliferative activity against human CHL-1 cells measured after 96 hrs by Cell Titer-Glo assay; type: functional, cell-based; conditions: CHL-1, 96 h; how it was run: as §1
Homo sapiens [9] = species: Homo sapiens; assay: Selectivity ratio, ratio of IC50 for recombinant human GST-tagged ERK2 expressed in Escherichia coli to IC50 for BRAF (unknown origin)
How it was run: (§2)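 Kinase counter-screen using a coupled format: the kinase's effect was read as activity of downstream ERK. Fold selectivity is the kinase IC50 relative to the IC50 from the Invitrogen ERK2 assay.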

Homo sapiens [10] = species: Homo sapiens; assay: Selectivity ratio, ratio of IC50 for recombinant human GST-tagged ERK2 expressed in Escherichia coli to IC50 for ERK1 (unknown origin)
How it was run: (§3)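 Part of a counter-screen panel of 101 kinases. Fold selectivity is each kinase's IC50 relative to the IC50 from the Invitrogen ERK2 assay.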

Homo sapiens [11] = species: Homo sapiens; assay: Selectivity ratio, ratio of IC50 for recombinant human GST-tagged ERK2 expressed in Escherichia coli to IC50 for FLT4 (unknown origin); how it was run: as §3
Homo sapiens [12] = species: Homo sapiens; assay: Selectivity ratio, ratio of IC50 for recombinant human GST-tagged ERK2 expressed in Escherichia coli to IC50 for MEK1 (unknown origin); how it was run: as §2
Homo sapiens [13] = species: Homo sapiens; assay: Selectivity ratio, ratio of IC50 for recombinant human GST-tagged ERK2 expressed in Escherichia coli to IC50 for MEK2 (unknown origin); how it was run: as §3
Homo sapiens [14] = species: Homo sapiens; assay: Selectivity ratio, ratio of IC50 for recombinant human GST-tagged ERK2 expressed in Escherichia coli to IC50 for MELK (unknown origin); how it was run: as §3
Homo sapiens [15] = species: Homo sapiens; assay: Selectivity ratio, ratio of IC50 for recombinant human GST-tagged ERK2 expressed in Escherichia coli to IC50 for PDGFRalpha D842V mutant (unknown origin); how it was run: as §3
Homo sapiens [16] = species: Homo sapiens; assay: Selectivity ratio, ratio of IC50 for recombinant human GST-tagged ERK2 expressed in Escherichia coli to IC50 for PDGFRalpha V561D mutant (unknown origin); how it was run: as §3
[17] = Dose normalized AUC in rat at 0.5 mg/kg, iv; type: ADME, organism-based; conditions: in vivo
[18] = Plasma clearance in rat at 0.5 mg/kg, iv; type: ADME, organism-based
How it was run: (§4)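 Rats dosed IV at 0.5 mg/kg as solution in PEG400:H2O (60:40 v/v).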

[19] = Volume of distribution at steady state in rat at 0.5 mg/kg, iv; type: ADME, organism-based; conditions: in vivo, read-out: Vdss; how it was run: as §4
[20] = Half life in rat at 0.5 mg/kg, iv; type: ADME, organism-based; conditions: in vivo; how it was run: as §4
[21] = Oral bioavailability in rat at 1 mg/kg; type: ADME, organism-based; conditions: in vivo
How it was run: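 Rats dosed PO at 1 mg/kg as solution in PEG400:H2O (60:40 v/v).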

[22] = Protein binding in rat plasma; type: ADME, cell-free; conditions: read-out: PPB (converted)
[23] = Cmax in mouse xenografted with human A375SM cells at 25 mg/kg, po bid measured on day 20; type: ADME, organism-based; design: dose 25 mg/kg, route oral; conditions: in vivo
How it was run: (§5)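 Mice bearing A375SM xenografts dosed orally in PEG300:H2O (50:50 v/v) at 25 or 50 mg/kg BID or 100 mg/kg QD for 20 days, vehicle arm for comparison; tumor volume followed versus vehicle. Plasma exposure (AUC, Cmax, Tmax) measured on day 20.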

[24] = AUC in mouse xenografted with human A375SM cells at 25 mg/kg, po bid measured on day 20; type: ADME, organism-based; conditions: in vivo; how it was run: as §5
[25] = AUC in mouse xenografted with human A375SM cells at 50 mg/kg, po bid measured on day 20; type: ADME, organism-based; conditions: in vivo; how it was run: as §5
[26] = AUC in mouse xenografted with human A375SM cells at 100 mg/kg, po qd measured on day 20; type: ADME, organism-based; conditions: in vivo; how it was run: as §5
[27] = Cmax in mouse xenografted with human A375SM cells at 50 mg/kg, po bid measured on day 20; type: ADME, organism-based; design: dose 50 mg/kg, route oral; conditions: in vivo; how it was run: as §5
[28] = Cmax in mouse xenografted with human A375SM cells at 100 mg/kg, po qd measured on day 20; type: ADME, organism-based; design: dose 100 mg/kg, route oral; conditions: in vivo; how it was run: as §5
[29] = Tmax in mouse xenografted with human A375SM cells at 25 mg/kg, po bid; type: ADME, organism-based; conditions: in vivo; how it was run: as §5
[30] = Tmax in mouse xenografted with human A375SM cells at 50 mg/kg, po bid; type: ADME, organism-based; conditions: in vivo; how it was run: as §5
[31] = Tmax in mouse xenografted with human A375SM cells at 100 mg/kg, po qd; type: ADME, organism-based; conditions: in vivo; how it was run: as §5
A375-SM [32] = assay: Antitumor activity against human A375SM cells xenografted in mouse assessed as tumor growth inhibition at 25 mg/kg, po administered bid for 20 days measured after final dosage relative to vehicle treated control; type: functional; conditions: 480 h, read-out: TGI; how it was run: as §5
A375-SM [33] = assay: Antitumor activity against human A375SM cells xenografted in mouse assessed as tumor regression at 50 mg/kg, po administered bid for 20 days measured after final dosage relative to vehicle treated control; type: functional; how it was run: as §5
A375-SM [34] = assay: Antitumor activity against human A375SM cells xenografted in mouse assessed as tumor regression at 100 mg/kg, po administered qd for 20 days measured after final dosage relative to vehicle treated control; type: functional; how it was run: as §5
A375-SM [35] = assay: Antitumor activity against human A375SM cells xenografted in mouse assessed as tumor regression compound administered orally for 20 days measured after final dosage relative to vehicle treated control; type: functional
Mus musculus [36] = assay: In vivo inhibition of ERK in mouse xenografted with human A375SM cells assessed as inhibition RSK phosphorylation at 100 mg/kg, po administered qd for 20 days measured after 2 to 24 hrs post final dosage; type: functional, organism-based
How it was run: (§6)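 A375SM xenograft mice given 100 mg/kg QD orally in PEG300:H2O (50:50 v/v) for 20 days; after final dose on day 20, blood taken at several time points from this arm and vehicle arm for compound exposure and pRSK and pERK levels.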

Mus musculus [37] = assay: In vivo inhibition of MEK in mouse xenografted with human A375SM cells assessed as inhibition ERK phosphorylation at 100 mg/kg, po administered qd for 20 days measured after 2 to 24 hrs post final dosage; type: functional, organism-based; how it was run: as §6
[38] = Plasma concentration in mouse xenografted with human A375SM cells at 100 mg/kg, po administered qd for 20 days measured after 2 hrs of final dose; type: ADME, organism-based; how it was run: as §6
[39] = Plasma concentration in mouse xenografted with human A375SM cells at 100 mg/kg, po administered qd for 20 days measured after 6 hrs of final dose; type: ADME, organism-based; how it was run: as §6
[40] = Plasma concentration in mouse xenografted with human A375SM cells at 100 mg/kg, po administered qd for 20 days measured after 8 hrs of final dose; type: ADME, organism-based; how it was run: as §6
[41] = Plasma concentration in mouse xenografted with human A375SM cells at 100 mg/kg, po administered qd for 20 days measured after 12 hrs of final dose; type: ADME, organism-based; how it was run: as §6
[42] = Plasma concentration in mouse xenografted with human A375SM cells at 100 mg/kg, po administered qd for 20 days measured after 24 hrs of final dose; type: ADME, organism-based; how it was run: as §6

Mitogen-activated protein kinase 1 (Homo sapiens, UniProt P28482), sequence (P28482 whole entry): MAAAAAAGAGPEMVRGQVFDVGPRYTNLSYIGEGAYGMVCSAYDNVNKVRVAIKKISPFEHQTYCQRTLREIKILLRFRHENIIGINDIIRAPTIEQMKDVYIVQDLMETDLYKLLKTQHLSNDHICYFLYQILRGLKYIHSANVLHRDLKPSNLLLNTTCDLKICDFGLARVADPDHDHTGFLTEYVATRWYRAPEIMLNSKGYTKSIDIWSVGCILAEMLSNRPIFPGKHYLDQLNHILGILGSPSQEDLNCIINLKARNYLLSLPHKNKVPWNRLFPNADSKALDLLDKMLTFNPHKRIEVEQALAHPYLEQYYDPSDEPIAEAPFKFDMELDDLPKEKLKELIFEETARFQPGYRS

IC50 [6]: 420 nM
Structure (SMILES): Cc1cc(-c2n[nH]c3cc(NC(=O)CCc4ccccc4)ncc23)ccn1

IC50 (Cytochrome P450 3A4): 780 nM
IC50 [1]: 0.3 nM
IC50 [2]: 130 nM
Structure (SMILES): Cc1cc(-c2n[nH]c3cc(NC(=O)N[C@H](C)c4ccccc4)ncc23)cc(C)n1
IC50 [7]: > 20000 nM

IC50 [1]: 2400 nM
Structure (SMILES): Cc1cc(-c2n[nH]c3cc(NS(=O)(=O)NCc4ccccc4)ncc23)ccn1

IC50 [1]: 0.9 nM
IC50 [2]: 810 nM
Structure (SMILES): Cc1cc(-c2n[nH]c3cc(NC(=O)N[C@H](C)c4ccccc4)ncc23)cnn1

IC50 (Cytochrome P450 3A4): 3900 nM
IC50 [1]: 0.2 nM
IC50 [3]: 77 nM
IC50 [8]: > 10000 nM
IC50 (A375-SM [4]): 43 nM
solubility [5]: 18 µM (≈ 6.7 µg/mL)
IC50 [2]: 70 nM
Ratio IC50 (Homo sapiens [9]): < 100
Ratio IC50 (Homo sapiens [10]): < 100
Ratio IC50 (Homo sapiens [11]): < 100
Ratio IC50 (Homo sapiens [12]): < 100
Ratio IC50 (Homo sapiens [13]): < 100
Ratio IC50 (Homo sapiens [14]): < 100
Ratio IC50 (Homo sapiens [15]): < 100
Ratio IC50 (Homo sapiens [16]): < 100
AUC/dose [17]: 1.3 µM·h/mg/kg
clearance [18]: 35 mL/min/kg
Vd [19]: 1.7 L/kg
half-life [20]: 0.7 h
bioavailability [21]: 12%
fraction unbound [22]: 0.012
Cmax [23]: 12 µM
AUC [24]: 95 µM·h
AUC [25]: 240 µM·h
AUC [26]: 320 µM·h
Cmax [27]: 23 µM
Cmax [28]: 27 µM
Tmax [29]: 11 h
Tmax [30]: 11 h
Tmax [31]: 4 h
concentration at 2 h [38]: 20 µM
concentration at 6 h [39]: 5.2 µM
concentration at 8 h [40]: 6.7 µM
concentration at 12 h [41]: 1.6 µM
concentration at 24 h [42]: 0.1 µM
Structure (SMILES): Cc1cc(-c2n[nH]c3cc(NC(=O)N[C@H](C)c4ccccc4)ncc23)ccn1
IC50 [7]: > 20000 nM
IC50 (CHL-1): 1300 nM
inhibition in vivo at 25 mg/kg (A375-SM [32]): 82%
Activity (A375-SM [33]): 47%
Activity (A375-SM [34]): 42%
Activity (A375-SM [35]): Dose-dependent effect
inhibition (Mus musculus [36]): Active
inhibition (Mus musculus [37]): inactive

IC50 [6]: > 3000 nM
Structure (SMILES): Cc1cc(-c2n[nH]c3cc(NC(=O)OCc4ccccc4)ccc23)ccn1

The next lines start with the compound.

Structure (SMILES): CCCc1n[nH]c2cc(NC(=O)N[C@H](C)c3ccccc3)ncc12
IC50 [1]: 2 nM
IC50 [2]: 350 nM

Structure (SMILES): O=C(Nc1ccc2[nH]nc(-c3ccncc3)c2c1)[C@@H]1CCN(CC(=O)N2CCN(c3ccc(-c4ncccn4)cc3)CC2)C1
IC50 [3]: 57 nM
IC50 (A375-SM [4]): 39 nM
solubility [5]: 38 µM (≈ 22.3 µg/mL)

Structure (SMILES): Cc1cc(-c2n[nH]c3cc(Nc4nccs4)ncc23)ccn1
IC50 [1]: 56 nM

Structure (SMILES): C[C@@H](NC(=O)Nc1cc2[nH]nc(C3CCCC3)c2cn1)c1ccccc1
IC50 [1]: 4 nM
IC50 [2]: 810 nM

Structure (SMILES): C[C@@H](NC(=O)Nc1cc2[nH]nc(C3CC3)c2cn1)c1ccccc1
IC50 [2]: 550 nM
